Reference: PubChem BioAssay
The source made the active and inactive calls.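 Rule for the calls, unless noted: active = fluorescence slope higher than the sample average by over 3 SD (cut at about -0.22 in these data, passing the limit was not always enough); inactive = the rest.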

Key:
[1] = inhibitors of TNFa-induced NFkB p65 translocation, primary screen, imaging, HUVEC, MLSMR starter and 10KST1 sets (AID 438;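 active = inhibition above 20% together with a positive visual image hit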;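 note: compound added about 3h40 before a 20 min TNFalpha stimulation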;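 for inhibition: signal is the nuclear over cytoplasmic p65 intensity ratio per well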); conditions: HUVEC TNFa-induced p65 nuclear translocation; cell count: measured here: nuclei count (cytotoxicity indicator), at 2.08 µM; inhibition: at 2 µM, stronger effect = higher value, 0% TNFa-plus-vehicle, 100% no-TNFa wells
[2] = inhibitors of mutant huntingtin aggregation, primary screen, imaging, exon1htt(103Q)mCFP cells, high-content imaging (AID 483;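 active = visual image review flags a hit and inhibition of aggregation exceeds 20%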;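 note: compound exposure lasted 3 days before fixation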;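 for nuclei count: percent of the per-plate median nuclei count of sample wells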); conditions: exon1htt(103Q)mCFP cell line, aggregate imaging, at 2 µM; inhibition of aggregation: stronger effect = higher value; nuclei count: measured here: cell count, toxicity
[3] = inhibitors of E-selectin induction by TNFa, primary screen, imaging, HUVEC, immunofluorescence, MLSMR starter and 10KST1 sets (AID 487;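 active = visually confirmed hit in the image check and inhibition above 20%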;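 for inhibition: signal is fraction of cell area covered by stained E-selectin grains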;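 for nuclei count: 100% = median nuclei count of all wells on the same plate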); conditions: HUVEC TNFalpha-induced E-selectin immunofluorescence imaging, at 2 µM; inhibition: stronger effect = higher value; nuclei count: measured here: cell number, toxicity
[4] = target: Voltage-gated potassium channel subunit beta-2 (Rattus norvegicus) (UniProt P62483); assay: KvBeta enzyme negative modulators, primary screen, biochemical, NADPH fluorescence (AID 622); conditions: recombinant KvBeta, 4-cyanobenzaldehyde reduction, at 10 µM, stronger effect = higher value;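 note: slope of raw intensity against log time taken from 70 to 1610 s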
Sequence of Voltage-gated potassium channel subunit beta-2 (Rattus norvegicus) (P62483 whole entry, looked up): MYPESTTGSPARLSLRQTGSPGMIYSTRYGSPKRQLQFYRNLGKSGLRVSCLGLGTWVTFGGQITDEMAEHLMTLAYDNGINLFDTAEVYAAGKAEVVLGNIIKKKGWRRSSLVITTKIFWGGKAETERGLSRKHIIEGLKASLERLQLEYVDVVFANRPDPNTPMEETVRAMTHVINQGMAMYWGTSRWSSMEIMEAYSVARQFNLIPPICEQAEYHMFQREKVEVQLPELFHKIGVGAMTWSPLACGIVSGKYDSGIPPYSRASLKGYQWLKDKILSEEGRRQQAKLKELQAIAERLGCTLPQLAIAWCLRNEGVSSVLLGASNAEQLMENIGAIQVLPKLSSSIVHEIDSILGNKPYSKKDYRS

[5] = target: Voltage-gated potassium channel subunit beta-2 (Rattus norvegicus) (UniProt P62483); assay: KvBeta positive modulators, primary screen, biochemical, NADPH fluorescence (AID 623;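 active = NADPH fluorescence slope more negative than the mean of all samples by about 3 SD, 99.7% confidence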;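 note: fluorescence intensity change per second fitted from 20 to 320 s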); conditions: Recombinant KvBeta, NADPH fluorescence decrease slope, 10 min; at 10 µM; stronger effect = lower value
[6] = target: Muscarinic acetylcholine receptor M4 (Homo sapiens) (UniProt P08173); assay: compounds altering M4/GIRK thallium flux, either direction, primary screen, M4 allosteric agonist project, cell-based, HEK293 M4/GIRK, BTC-AM (AID 625;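 active = fluorescence slope after compound addition differing from the mean of all tested samples at 99.7% confidence, mostly higher but some lower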;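 note: thallium influx through GIRK channels coupled to M4 in HEK293 cells with BTC-AM dye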); conditions: at 10 µM, actives lie on both sides
Sequence of Muscarinic acetylcholine receptor M4 (Homo sapiens) (P08173 whole entry, looked up): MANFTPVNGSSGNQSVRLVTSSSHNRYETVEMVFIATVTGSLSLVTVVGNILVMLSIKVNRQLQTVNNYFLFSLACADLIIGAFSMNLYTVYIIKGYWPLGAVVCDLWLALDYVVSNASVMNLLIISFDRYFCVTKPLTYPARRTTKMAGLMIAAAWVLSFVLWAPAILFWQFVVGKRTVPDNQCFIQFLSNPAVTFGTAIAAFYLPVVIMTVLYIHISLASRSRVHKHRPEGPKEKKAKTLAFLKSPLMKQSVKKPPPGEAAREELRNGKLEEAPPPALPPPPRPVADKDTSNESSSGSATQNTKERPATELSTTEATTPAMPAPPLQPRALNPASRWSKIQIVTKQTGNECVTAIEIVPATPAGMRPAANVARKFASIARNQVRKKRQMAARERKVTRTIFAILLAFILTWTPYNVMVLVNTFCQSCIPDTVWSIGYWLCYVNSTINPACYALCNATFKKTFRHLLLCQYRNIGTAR
Outline: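 Material: M4/GIRK1/GIRK2 stable HEK293 cell line. Medium: pH 7.3 thallium assay buffer. Dosing: single compound concentration, 10 µM final. Schedule: 1 h dye loading, 2 min kinetic read. Measured by: kinetic fluorescence with BTC-AM dye. Read-out: post-addition slope, 15–24 s, of baseline-normalized fluorescence. Benchmarks: carbachol and DMSO controls.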

[7] = inhibitors of Sendai virus-induced IRF3 signaling, primary screen, TLR/RLR signaling modifier project, cell-based, Sendai virus stimulus, luciferase, 10K MLSCN set (AID 602276;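 active = inhibition at or above 50% at 10 µM; inactive = inhibition below 50%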;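 note: firefly luciferase from ISG56 promoter only with Renilla not read in this screen; 0% = Sendai virus plus DMSO and 100% = medium plus DMSO without virus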); conditions: HEK293 RL24 IRF3 luciferase reporter, at 10 µM, stronger effect = higher value
[8] = inhibitors of poly I:C-induced TLR3 signaling, primary screen, cell-based, poly I:C stimulus, luciferase, 10K MLSCN set (AID 602277;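 active = inhibition of the reporter signal at or above 50%; inactive = inhibition below 50%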); conditions: HEK293-TLR3 RL24 IRF3 luciferase reporter, at 10 µM, stronger effect = higher value

CC(=O)Nc1nc(-c2ccc(Cl)cc2)nc(C)c1C(C)=O
cell count [1]: 577
inhibition [1]: 0.5% (inactive)
inhibition of aggregation [2]: -13.8% (inactive)
nuclei count [2]: 92.9%
inhibition [3]: -9.1% (inactive)
nuclei count [3]: 90.1%
fluorescence slope [4]: -0.261 (inactive)
NADPH fluorescence slope [5]: -3.2e-05 (inactive)
fluorescence slope [6]: 0.00747 (inactive)
inhibition [7]: 2.94% (inactive)
inhibition [8]: 6.23% (inactive)

Clc1cccc(-c2nn3c(Cn4cnc5ccccc54)nnc3s2)c1
cell count [1]: 581
inhibition [1]: 4.7% (inactive)
inhibition of aggregation [2]: -6.1% (inactive)
nuclei count [2]: 113%
inhibition [3]: -92.1% (inactive)
nuclei count [3]: 130%
fluorescence slope [4]: -0.432 (inactive)
NADPH fluorescence slope [5]: -0.000274 (inactive)
fluorescence slope [6]: 0.00396 (inactive)
inhibition [7]: 18.7% (inactive)
inhibition [8]: 21.6% (inactive)

CCN1C(=O)NC(c2cc(Br)ccc2OC)C(C(=O)OC)=C1C (centres undefined)
cell count [1]: 451
inhibition [1]: -13.1% (inactive)
inhibition of aggregation [2]: 2.4% (inactive)
nuclei count [2]: 92%
inhibition [3]: -25.6% (inactive)
nuclei count [3]: 89.2%
fluorescence slope [4]: -0.491 (inactive)
NADPH fluorescence slope [5]: 3.4e-05 (inactive)
fluorescence slope [6]: 0.00605 (inactive)
inhibition [7]: -1.28% (inactive)
inhibition [8]: 17.3% (inactive)

CCC(C)n1[nH]c(=O)c2c(C)cc(C)nc21 (centres undefined)
cell count [1]: 405
inhibition [1]: 1.8% (inactive)
inhibition of aggregation [2]: 2.2% (inactive)
nuclei count [2]: 101%
inhibition [3]: -50.1% (inactive)
nuclei count [3]: 108%
fluorescence slope [4]: -0.565 (inactive)
NADPH fluorescence slope [5]: -5.9e-05 (inactive)
fluorescence slope [6]: 0.00534 (inactive)
inhibition [7]: 6.37% (inactive)
inhibition [8]: 15.3% (inactive)

O=C(NCc1ccco1)c1cc2c(s1)CSC2
cell count [1]: 473
inhibition [1]: -4.3% (inactive)
inhibition of aggregation [2]: 3.2% (inactive)
nuclei count [2]: 105%
inhibition [3]: -31.1% (inactive)
nuclei count [3]: 118%
fluorescence slope [4]: -0.544 (inactive)
NADPH fluorescence slope [5]: 1.9e-05 (inactive)
fluorescence slope [6]: 0.00557 (inactive)
inhibition [7]: 9.74% (inactive)
inhibition [8]: 12.5% (inactive)

O=C(Cn1nnc2c(cnn2-c2ccc(F)cc2)c1=O)c1ccccc1F
cell count [1]: 438
inhibition [1]: 5.1% (inactive)
inhibition of aggregation [2]: -13.6% (inactive)
nuclei count [2]: 104%
inhibition [3]: -86.3% (inactive)
nuclei count [3]: 118%
fluorescence slope [4]: -0.553 (inactive)
NADPH fluorescence slope [5]: -4.4e-05 (inactive)
fluorescence slope [6]: 0.00571 (inactive)
inhibition [7]: 11.8% (inactive)
inhibition [8]: 10.7% (inactive)

O=C1CC(C(=O)Nc2ccccc2)C2(CCCC2)O1 (centres undefined)
cell count [1]: 425
inhibition [1]: 6% (inactive)
inhibition of aggregation [2]: 2.4% (inactive)
nuclei count [2]: 106%
inhibition [3]: -80.4% (inactive)
nuclei count [3]: 110%
fluorescence slope [4]: -0.569 (inactive)
NADPH fluorescence slope [5]: -5.8e-05 (inactive)
fluorescence slope [6]: 0.00631 (inactive)
inhibition [7]: 4.72% (inactive)
inhibition [8]: 6.07% (inactive)

Cc1ccc(-n2c(=O)c3sccc3n(CC(=O)NCc3ccco3)c2=O)cc1
cell count [1]: 488
inhibition [1]: 0.3% (inactive)
inhibition of aggregation [2]: 21.9% (inactive)
nuclei count [2]: 103%
inhibition [3]: -9.8% (inactive)
nuclei count [3]: 108%
fluorescence slope [4]: -0.579 (inactive)
NADPH fluorescence slope [5]: -3.1e-05 (inactive)
fluorescence slope [6]: 0.0056 (inactive)
inhibition [7]: 6.07% (inactive)
inhibition [8]: 12.8% (inactive)

CCOC(=O)C1=C(C)NC(SC(C)=O)=NC1c1ccc(OC(C)=O)c(OC)c1 (centres undefined)
cell count [1]: 550
inhibition [1]: 0% (inactive)
inhibition of aggregation [2]: 50% (active)
nuclei count [2]: 64.7%
inhibition [3]: -10.1% (inactive)
nuclei count [3]: 101%
fluorescence slope [4]: -0.507 (inactive)
NADPH fluorescence slope [5]: -0.000113 (inactive)
fluorescence slope [6]: 0.0052 (inactive)
inhibition [7]: 1.93% (inactive)
inhibition [8]: 1.43% (inactive)

CCCCC(=O)Nc1nn(CCC)c2nc3ccccc3cc12
cell count [1]: 363
inhibition [1]: 4.2% (inactive)
inhibition of aggregation [2]: -14.8% (inactive)
nuclei count [2]: 108%
inhibition [3]: -44.8% (inactive)
nuclei count [3]: 116%
fluorescence slope [4]: -0.568 (inactive)
NADPH fluorescence slope [5]: -3.3e-05 (inactive)
fluorescence slope [6]: 0.00381 (inactive)
inhibition [7]: 10.1% (inactive)
inhibition [8]: -0.131% (inactive)

CCC(=O)N1CCc2cc(Br)cc(S(=O)(=O)CCC(=O)NCC3CCCO3)c21 (centres undefined)
cell count [1]: 628
inhibition [1]: 2.7% (inactive)
inhibition of aggregation [2]: 12.7% (inactive)
nuclei count [2]: 76.3%
inhibition [3]: -113% (inactive)
nuclei count [3]: 107%
fluorescence slope [4]: -0.312 (inactive)
NADPH fluorescence slope [5]: -3.4e-05 (inactive)
fluorescence slope [6]: 0.00706 (inactive)
inhibition [7]: 11.2% (inactive)
inhibition [8]: 9.46% (inactive)

Cn1c(=O)c2c(nc(SCc3nn[nH]n3)n2Cc2ccccc2F)n(C)c1=O
cell count [1]: 481
inhibition [1]: -9.5% (inactive)
inhibition of aggregation [2]: 13.9% (inactive)
nuclei count [2]: 81.9%
inhibition [3]: -5.3% (inactive)
nuclei count [3]: 96.9%
fluorescence slope [4]: -0.535 (inactive)
NADPH fluorescence slope [5]: 4.4e-06 (inactive)
fluorescence slope [6]: 0.00622 (inactive)
inhibition [7]: 15% (inactive)
inhibition [8]: 17.9% (inactive)

COc1cc(C(=O)N2c3ccccc3CC2C)cc(OC)c1OC (centres undefined)
cell count [1]: 348
inhibition [1]: 4.3% (inactive)
inhibition of aggregation [2]: -6.3% (inactive)
nuclei count [2]: 89%
inhibition [3]: -13.9% (inactive)
nuclei count [3]: 113%
fluorescence slope [4]: -0.296 (inactive)
NADPH fluorescence slope [5]: -2.6e-05 (inactive)
fluorescence slope [6]: 0.0071 (inactive)
inhibition [7]: 17.5% (inactive)
inhibition [8]: 33.5% (inactive)

O=C(c1ccc2c(c1)OCO2)N1CCNc2ccccc2C1
cell count [1]: 518
inhibition [1]: -0.5% (inactive)
inhibition of aggregation [2]: 21.2% (inactive)
nuclei count [2]: 91%
inhibition [3]: -14.3% (inactive)
nuclei count [3]: 85.2%
fluorescence slope [4]: -0.559 (inactive)
NADPH fluorescence slope [5]: -3.1e-05 (inactive)
fluorescence slope [6]: 0.00561 (inactive)
inhibition [7]: 8.51% (inactive)
inhibition [8]: 2.68% (inactive)
